FGF22 binding = FGF22 (human) thermal shift binding. Q9HCT0. recombinant FGF22 thermal shift, SYPRO orange fluorescence; percent of sucrose octasulfate shift, DMSO zero. activity (Tm shift, normalised), % at 9.99 µM. 340,000 tested, 1.5% active. AID 651658;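 active means mean Tm shift, scaled 0 neutral to 100 positive control, at about 1.3% or above, every replicate too, limit read from the data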
Target sequence (Q9HCT0 whole entry, looked up): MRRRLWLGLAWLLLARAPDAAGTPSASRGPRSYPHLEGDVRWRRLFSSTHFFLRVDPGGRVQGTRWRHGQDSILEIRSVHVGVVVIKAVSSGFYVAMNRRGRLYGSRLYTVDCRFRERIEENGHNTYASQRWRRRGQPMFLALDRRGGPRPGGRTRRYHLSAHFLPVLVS
NS3 helicase inh = HCV NS3 helicase inhibition | 290,000 tested, 0.56% active | inhibition, % at 10.9 µM | AID 1800 | NS3 helicase DNA unwinding, Cy5 molecular beacon fluorescence;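 active means inhibition above the mean of all tested compounds plus 3 SD, set per campaign, cut at about 35% in these data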;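 further: 0% = DMSO wells and 100% = thioflavine S control wells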
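Control set: DMSO versus 110 µM thioflavine S; Material: NS3 helicase fragment of HCV; Measured by: Cy5 fluorescence at 0 and 60 min, beacon hairpin quenching; Read-out basis: percent inhibition from t60/t0 fluorescence ratio; Times: reaction time 60 min, 25 °C; Repeats: single replicate; Compound dosing: single dose, 10.9 µM nominal final, DMSO 0.8% final.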
EBNA-1 inh = blocks EBNA-1 binding to DNA | inhibition, % at 14.8 µM | 300,000 tested, 0.34% active | EBNA-1 DNA binding, fluorescence polarization; in the data active means inhibition above about 28%
FID counter = fluorescent intercalator displacement, NS3 helicase counter-screen; DNA fluorescent intercalator displacement, fluorescence; inhibition, % at 7.9 µM; 290,000 tested, 0.17% active; in the data active means inhibition above about 37%;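 further: 0% = vehicle and 100% = reference compound; higher means more ethidium bromide displaced from hairpin DNA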
ZTA DNA inh = ZTA (EBV) inhibition in EBNA-1 counter-screen | ZTA-DNA binding, fluorescence polarization | inhibition, % at 11 µM | 320,000 tested, 0.15% active; in the data active means inhibition above about 33%
Target sequence (P03206 whole entry, looked up): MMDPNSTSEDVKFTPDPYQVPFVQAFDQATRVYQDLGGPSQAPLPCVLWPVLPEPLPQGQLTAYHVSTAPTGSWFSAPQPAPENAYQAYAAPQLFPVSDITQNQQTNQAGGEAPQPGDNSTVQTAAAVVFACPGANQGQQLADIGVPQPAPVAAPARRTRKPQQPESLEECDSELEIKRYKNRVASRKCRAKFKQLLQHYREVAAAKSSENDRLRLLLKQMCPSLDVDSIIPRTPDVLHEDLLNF
GRIN3A LBD mod = modulates the human NR3A ligand-binding domain; AID 1259313; NR3A LBD differential scanning fluorimetry, Tm shift; 0% = protein alone, 100% = glycine-bound protein; 340,000 tested, 2.5% active; Tm shift relative to glycine control, % at 25 µM;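 active means melting temperature shift of at least 10% of the positive control shift, at one fixed dose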
Active calls of the source: *. Hits are enriched below; roughly 3.6% of the tested compounds scored in any of these assays.

Cc1ccccc1OCC1CNC(=O)O1 (stereo not given) was read as FGF22 binding 43.1*, NS3 helicase inh 1.5, EBNA-1 inh 3.6, FID counter -4.7, ZTA DNA inh 15.3 and GRIN3A LBD mod 0.3.
For Cc1ccc(S(=O)(=O)Nc2ccccc2N(C)S(=O)(=O)c2ccc(C)cc2)cc1 the results were FGF22 binding -0.1, EBNA-1 inh 8.8, ZTA DNA inh -20.4 and GRIN3A LBD mod 12.9*.
Screening COc1ccc2nc(C)cc(Nc3ccc(N4CCN(C)CC4)cc3)c2c1 returned FGF22 binding -0.3, NS3 helicase inh 31.0, EBNA-1 inh -0.8, FID counter 83.6*, ZTA DNA inh 4.0 and GRIN3A LBD mod -9.7.
`N#CC(C#N)=C1C=C2C=C(N3CCCCC3)CCC2CC1` (stereo not given) gave NS3 helicase inh -3.6, EBNA-1 inh -4.2, FID counter -4.7, ZTA DNA inh 1.1 and GRIN3A LBD mod 21.0*.
For O=C(Nc1ncc(S(=O)(=O)c2ccc([N+](=O)[O-])cc2)s1)c1cccc2ccccc12 the results were FGF22 binding -0.1, NS3 helicase inh -0.1, EBNA-1 inh 0.7, FID counter 3.5, ZTA DNA inh 4.9 and GRIN3A LBD mod 10.8*.
For O=C(CCS(=O)(=O)c1ccccc1)N1CCN(c2ccccc2F)CC1 the results were FGF22 binding -0.1, NS3 helicase inh -1.0, EBNA-1 inh 5.1, FID counter -19.3, ZTA DNA inh 1.4 and GRIN3A LBD mod 0.2.
N#Cc1c(C(F)(F)F)cc(-c2ccc(F)cc2)nc1SCC(=O)O was read as NS3 helicase inh 13.3, EBNA-1 inh 9.6, FID counter -16.1, ZTA DNA inh 16.4 and GRIN3A LBD mod -0.6.
COc1ccc(NC(=O)Nc2cccc3c2O[C@H](CN(C)C(=O)Nc2ccc(OC)cc2)[C@H](C)CN([C@@H](C)CO)C3=O)cc1 was read as FGF22 binding -0.3.
For Cc1noc(C)c1S(=O)(=O)Nc1ccc2c(c1)CC(=O)N([C@@H](C)CO)C[C@@H](C)[C@H](CN(C)S(C)(=O)=O)O2 the results were FGF22 binding -0.1.
CCOC(=O)CNC(=O)C1Cc2ccccc2CN1S(=O)(=O)c1cccs1 (stereo not given) was read as FGF22 binding 43.4*, NS3 helicase inh 3.1, EBNA-1 inh -10.0, FID counter -5.5, ZTA DNA inh -6.2 and GRIN3A LBD mod -0.6.
COc1cc2c(cc1NC(=O)c1ccncc1)oc1ccccc12 was read as NS3 helicase inh 0.9, EBNA-1 inh -2.3, FID counter -7.3, ZTA DNA inh -8.5 and GRIN3A LBD mod 22.3*.
`C[C@@H](NC(=O)[C@@H]1[C@@H](CO)[C@@H]2Cn3c(cccc3=O)[C@@H]2N1CC1CCCC1)c1ccccc1` gave FGF22 binding 0.4.
For C[C@H](CO)N1C[C@H](C)[C@@H](CN(C)C(=O)Nc2ccccc2)Oc2ncc(-c3ccccc3)cc2C1=O the results were FGF22 binding -0.3.
For O=C(NC(Cc1c[nH]c2ccccc12)C(=O)N/N=C/c1ccc(Cl)cc1)c1cccs1 (stereo not given) the results were FGF22 binding 0.3, NS3 helicase inh -1.6, EBNA-1 inh -11.9, FID counter -9.9, ZTA DNA inh -11.3 and GRIN3A LBD mod 19.5*.
For Cc1c(NC(=O)COC(=O)C23CC4CC(CC(O)(C4)C2)C3)c(=O)n(-c2ccccc2)n1C the results were FGF22 binding 43.9*, NS3 helicase inh 1.3, EBNA-1 inh -5.0, FID counter -10.2, ZTA DNA inh -2.9 and GRIN3A LBD mod 3.6.
C=CCNC(=O)c1ccccc1NC(=O)COc1ccc(OC)cc1 was read as FGF22 binding 43.7*, NS3 helicase inh -12.3, EBNA-1 inh 15.0, FID counter -11.2, ZTA DNA inh 0.9 and GRIN3A LBD mod 1.1.
O=C(C[C@H]1C[C@H]2c3cc(NC(=O)C4CCC4)ccc3O[C@H]2[C@@H](CO)O1)NCc1cccnc1 was read as FGF22 binding 0.0.
For CCCN(C)C[C@@H]1OCCCC[C@H](C)Oc2ccc(NC(=O)Nc3ccc(C(F)(F)F)cc3)cc2C(=O)N([C@@H](C)CO)C[C@@H]1C the results were FGF22 binding -1.2.
`O=C(Nc1ccc(F)cc1)N[C@H]1CC[C@H](CCn2cc(-c3ccccc3F)nn2)O[C@@H]1CO` gave FGF22 binding 0.9.
Clc1cccc(Cc2c(-c3ccco3)nc3ccc(Cl)cn23)c1 was read as FGF22 binding 1.7*.
CC(=O)NC1=C(NC2CCS(=O)(=O)C2)C(=O)c2ccccc2C1=O (stereo not given) was read as NS3 helicase inh -1.6, EBNA-1 inh 2.5, FID counter 0.5, ZTA DNA inh 15.9 and GRIN3A LBD mod 13.1*.
Screening Cc1cc(SCC(=O)Nc2ccc(O)cc2)n2ncc(-c3ccccc3)c2n1 returned FGF22 binding -0.4, NS3 helicase inh -12.1, EBNA-1 inh 0.6, FID counter 0.4, ZTA DNA inh 13.2 and GRIN3A LBD mod 27.3*.
`O=C(CN1CCN(S(=O)(=O)c2ccc(Br)cc2)CC1)N/N=C/c1ccc(Cl)c([N+](=O)[O-])c1` gave FGF22 binding 0.1, NS3 helicase inh 0.0, EBNA-1 inh -3.0, FID counter -4.3, ZTA DNA inh 4.8 and GRIN3A LBD mod 10.0*.
For Cc1ccc(C(=O)O)cc1NC(=O)c1cccs1 the results were NS3 helicase inh -11.7, EBNA-1 inh -3.1, FID counter 0.8, ZTA DNA inh 2.6 and GRIN3A LBD mod 1.7.
O=C(OCC(=O)N1N=C(c2ccc(Cl)cc2)CC1c1ccco1)c1ccco1 (stereo not given) was read as FGF22 binding 0.1, NS3 helicase inh 0.4, EBNA-1 inh 8.4, FID counter -1.6, ZTA DNA inh 19.4 and GRIN3A LBD mod 0.0.
For COc1ccc(-n2nc(C(=O)NCC(=O)NCC3COc4ccccc4O3)c3ccccc3c2=O)cc1OC (stereo not given) the results were NS3 helicase inh -6.1, EBNA-1 inh 4.4, FID counter -33.1, ZTA DNA inh -0.7 and GRIN3A LBD mod -0.9.
`Fc1ccc2cc(-c3ccsc3)ncc2c1` gave FGF22 binding 0.1 and GRIN3A LBD mod 34.6*.
COc1ccc(NC(=O)c2c(F)cccc2Cl)cc1S(=O)(=O)N1CCOCC1 was read as FGF22 binding 43.0* and GRIN3A LBD mod 1.1.
Screening COc1cc(CNc2ccc(N3CCCC3)cc2)cc(Cl)c1OC returned FGF22 binding 0.2, NS3 helicase inh 31.6, EBNA-1 inh 110.7*, FID counter -5.2, ZTA DNA inh 127.4* and GRIN3A LBD mod 0.0.
For COc1cccc(Nc2c(Nc3cccc(OC)c3)c(=O)c2=O)c1 the results were FGF22 binding -0.4, NS3 helicase inh -13.3, EBNA-1 inh 9.6, FID counter -2.8, ZTA DNA inh 9.2 and GRIN3A LBD mod 5.6.
N#C/C(=C/c1ccc(N2CCCCC2)o1)C(=O)Nc1ccc2ccccc2c1 was read as FGF22 binding 0.2, NS3 helicase inh 14.0, FID counter -8.0 and GRIN3A LBD mod 0.3.

Assay outcomes deposited in PubChem by several laboratories.
